Data from ChEMBL document CHEMBL3227922, “Synthesis and antitumor activity of sugar-ring hydroxyl analogues of daunorubicin” (J Med Chem, 1979).

How the values were obtained:
P388 [1] = experiment: Antitumor activity against mouse P388 cells allografted in CDF1 mouse assessed as tumor inhibition at 50 mg/kg, ip on days 5, 9 and 13 relative to untreated control; assay type: functional; conditions: route intraperitoneal
Method in brief: (§1)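 CDF₁ mice given 10⁶ P388 lymphocytic leukemia cells ip on day 0; drug ip on days 5, 9 and 13. Six mice per dose level (five for one compound). T/C % = median survival time as percent of untreated controls. Acute toxic death counted as survival under 5 days after treatment.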

P388 [2] = experiment: Antitumor activity against mouse P388 cells allografted in CDF1 mouse assessed as tumor inhibition at 25 mg/kg, ip on days 5, 9 and 13 relative to untreated control; assay type: functional; conditions: route intraperitoneal; method in brief: as §1
P388 [3] = experiment: Antitumor activity against mouse P388 cells allografted in CDF1 mouse assessed as tumor inhibition at 200 mg/kg, ip on days 5, 9 and 13 relative to untreated control; assay type: functional; conditions: route intraperitoneal; method in brief: as §1
P388 [4] = experiment: Antitumor activity against mouse P388 cells allografted in CDF1 mouse assessed as tumor inhibition at 12.5 mg/kg, ip on days 5, 9 and 13 relative to untreated control; assay type: functional; conditions: route intraperitoneal; method in brief: as §1
Mus musculus [5] = experiment: Toxicity in CDF1 mouse allografted with mouse P388 cells assessed as survival at 12.5 to 200 mg/kg, ip on days 5, 9 and 13; assay type: organism-based; parameters: dose 12.5-200 mg/kg, route intraperitoneal; conditions: in vivo
Method in brief: (§2)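 CDF1 mice were inoculated ip with 10⁶ P388 lymphocytic leukemia cells on day 0. Drug was given ip on days 5, 9 and 13, with six mice per dose level. Read-out was median survival time as percent of untreated controls (T/C). Acute toxic-drug deaths were defined as survival under 5 days after treatment injection.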

P388 [6] = experiment: Antitumor activity against mouse P388 cells allografted in CDF1 mouse assessed as tumor inhibition at 100 mg/kg, ip on days 5, 9 and 13 relative to untreated control; assay type: functional; conditions: route intraperitoneal; method in brief: as §1
Mus musculus [7] = experiment: Toxicity in BDF1 mouse allografted with mouse B16 cells at 100 mg/kg, ip on day 5; conditions: in vivo
B16 [8] = experiment: Antitumor activity against mouse B16 cells allografted in BDF1 mouse assessed as tumor inhibition at 12.5 mg/kg, ip on day 5 relative to untreated control; conditions: route intraperitoneal
B16 [9] = experiment: Antitumor activity against mouse B16 cells allografted in BDF1 mouse assessed as tumor inhibition at 50 mg/kg, ip on day 5 relative to untreated control; conditions: route intraperitoneal
B16 [10] = experiment: Antitumor activity against mouse B16 cells allografted in BDF1 mouse assessed as tumor inhibition at 25 mg/kg, ip on day 5 relative to untreated control; conditions: route intraperitoneal
P388 [11] = experiment: Antitumor activity against mouse P388 cells allografted in CDF1 mouse assessed as tumor inhibition at 400 mg/kg, ip on days 5, 9 and 13 relative to untreated control; assay type: functional; conditions: route intraperitoneal; method in brief: as §1
Mus musculus [12] = experiment: Toxicity in CDF1 mouse allografted with mouse P388 cells assessed as survival at 25 to 400 mg/kg, ip on days 5, 9 and 13; assay type: organism-based; parameters: dose 25-400 mg/kg, route intraperitoneal; conditions: in vivo
Method in brief: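 Median survival time was expressed as percent of untreated controls (T/C). Acute toxic-drug deaths were scored as survival under 5 days after treatment injection.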

Mus musculus [13] = experiment: Toxicity in BDF1 mouse allografted with mouse B16 cells at 200 mg/kg, ip on day 5; conditions: in vivo
Mus musculus [14] = experiment: Toxicity in CDF1 mouse allografted with mouse P388 cells assessed as survival at 3.13 to 50 mg/kg, ip on days 5, 9 and 13; assay type: organism-based; parameters: dose 3.13-50 mg/kg, route intraperitoneal; conditions: in vivo; method in brief: as §2
P388 [15] = experiment: Antitumor activity against mouse P388 cells allografted in CDF1 mouse assessed as tumor inhibition at 6.25 mg/kg, ip on days 5, 9 and 13 relative to untreated control; assay type: functional; conditions: route intraperitoneal; method in brief: as §1
P388 [16] = experiment: Antitumor activity against mouse P388 cells allografted in CDF1 mouse assessed as tumor inhibition at 3.13 mg/kg, ip on days 5, 9 and 13 relative to untreated control; assay type: functional; conditions: route intraperitoneal; method in brief: as §1
Mus musculus [17] = experiment: Toxicity in CDF1 mouse allografted with mouse P388 cells assessed as survival at 2 to 32 mg/kg, ip on days 5, 9 and 13; assay type: organism-based; parameters: dose 2-32 mg/kg, route intraperitoneal; conditions: in vivo; method in brief: as §2
P388 [18] = experiment: Antitumor activity against mouse P388 cells allografted in CDF1 mouse assessed as tumor inhibition at 4 mg/kg, ip on days 5, 9 and 13 relative to untreated control; assay type: functional; conditions: route intraperitoneal; method in brief: as §1
B16 [19] = experiment: Antitumor activity against mouse B16 cells allografted in BDF1 mouse assessed as tumor inhibition at 2 mg/kg, ip on day 5 relative to untreated control; conditions: route intraperitoneal
P388 [20] = experiment: Antitumor activity against mouse P388 cells allografted in CDF1 mouse assessed as tumor inhibition at 8 mg/kg, ip on days 5, 9 and 13 relative to untreated control; assay type: functional; conditions: route intraperitoneal; method in brief: as §1
P388 [21] = experiment: Antitumor activity against mouse P388 cells allografted in CDF1 mouse assessed as tumor inhibition at 2 mg/kg, ip on days 5, 9 and 13 relative to untreated control; assay type: functional; conditions: route intraperitoneal; method in brief: as §1
P388 [22] = experiment: Antitumor activity against mouse P388 cells allografted in CDF1 mouse assessed as tumor inhibition at 32 mg/kg, ip on days 5, 9 and 13 relative to untreated control; assay type: functional; conditions: route intraperitoneal; method in brief: as §1
Mus musculus [23] = experiment: Toxicity in BDF1 mouse allografted with mouse B16 cells at 16 mg/kg, ip on day 5; conditions: in vivo
B16 [24] = experiment: Antitumor activity against mouse B16 cells allografted in BDF1 mouse assessed as tumor inhibition at 1 mg/kg, ip on day 5 relative to untreated control; conditions: route intraperitoneal
P388 [25] = experiment: Antitumor activity against mouse P388 cells allografted in CDF1 mouse assessed as tumor inhibition at 16 mg/kg, ip on days 5, 9 and 13 relative to untreated control; assay type: functional; conditions: route intraperitoneal; method in brief: as §1
B16 [26] = experiment: Antitumor activity against mouse B16 cells allografted in BDF1 mouse assessed as tumor inhibition at 4 mg/kg, ip on day 5 relative to untreated control; conditions: route intraperitoneal
P388 [27] = experiment: Antitumor activity against mouse P388 cells allografted in CDF1 mouse assessed as tumor inhibition at 1 mg/kg, ip on days 5, 9 and 13 relative to untreated control; assay type: functional; conditions: route intraperitoneal; method in brief: as §1
Mus musculus [28] = experiment: Toxicity in BDF1 mouse allografted with mouse B16 cells at 1 to 16 mg/kg, ip on day 5; conditions: in vivo
Mus musculus [29] = experiment: Toxicity in CDF1 mouse allografted with mouse P388 cells assessed as survival at 1 to 16 mg/kg, ip on days 5, 9 and 13; assay type: organism-based; parameters: dose 1-16 mg/kg, route intraperitoneal; conditions: in vivo; method in brief: as §2
B16 [30] = experiment: Antitumor activity against mouse B16 cells allografted in BDF1 mouse assessed as tumor inhibition at 8 mg/kg, ip on day 5 relative to untreated control; conditions: route intraperitoneal
B16 [31] = experiment: Antitumor activity against mouse B16 cells allografted in BDF1 mouse assessed as tumor inhibition at 16 mg/kg, ip on day 5 relative to untreated control; conditions: route intraperitoneal

Structure (SMILES): COc1cccc2c1C(=O)c1c(O)c3c(c(O)c1C2=O)C[C@@](O)(C(C)=O)C[C@@H]3O[C@H]1C[C@H](OC(C)=O)[C@H](OC(C)=O)[C@H](C)O1
- T/C (P388 [1]): 110%
- T/C (P388 [2]): 108%
- T/C (P388 [3]): 186%
- T/C (P388 [4]): 100%
- Activity (Mus musculus [5]): Non-toxic
- T/C (P388 [6]): 155%

Structure (SMILES): COc1cccc2c1C(=O)c1c(O)c3c(c(O)c1C2=O)C[C@@](O)(C(C)=O)C[C@@H]3O[C@H]1C[C@H](O)[C@H](O)[C@H](C)O1
- Activity (Mus musculus [7]): Toxic
- T/C (B16 [8]): 113%
- T/C (B16 [9]): 146%
- T/C (P388 [1]): 183%
- T/C (B16 [10]): 126%
- T/C (P388 [2]): 125%
- T/C (P388 [11]): 89%
- Activity (Mus musculus [12]): Non-toxic
- Activity (Mus musculus [13]): Toxic
- T/C (P388 [6]): 156%

Structure (SMILES): COc1cccc2c1C(=O)c1c(O)c3c(c(O)c1C2=O)C[C@@](O)(C(C)=O)C[C@@H]3O[C@@H]1C[C@H](OC(=O)c2ccc([N+](=O)[O-])cc2)[C@H](OC(=O)c2ccc([N+](=O)[O-])cc2)[C@@H](C)O1
- Activity (Mus musculus [14]): Non-toxic
- T/C (P388 [15]): 106%
- T/C (P388 [1]): 105%
- T/C (P388 [2]): 107%
- T/C (P388 [4]): 110%
- T/C (P388 [16]): 101%

Structure (SMILES): COc1cccc2c1C(=O)c1c(O)c3c(c(O)c1C2=O)C[C@@](O)(C(C)=O)C[C@@H]3O[C@H]1C[C@H](OC(=O)c2ccc([N+](=O)[O-])cc2)[C@H](OC(=O)c2ccc([N+](=O)[O-])cc2)[C@@H](C)O1
- Activity (Mus musculus [14]): Non-toxic
- T/C (P388 [15]): 100%
- T/C (P388 [1]): 101%
- T/C (P388 [2]): 106%
- T/C (P388 [4]): 99%
- T/C (P388 [16]): 98%

Structure (SMILES): COc1cccc2c1C(=O)c1c(O)c3c(c(O)c1C2=O)C[C@@](O)(C(C)=O)C[C@@H]3O[C@@H]1C[C@H](O)[C@H](O)[C@@H](C)O1
- Activity (Mus musculus [14]): Non-toxic
- T/C (P388 [15]): 100%
- T/C (P388 [1]): 101%
- T/C (P388 [2]): 101%
- T/C (P388 [4]): 100%
- T/C (P388 [16]): 99%

Structure (SMILES): COc1cccc2c1C(=O)c1c(O)c3c(c(O)c1C2=O)C[C@@](O)(C(C)=O)C[C@@H]3O[C@H]1C[C@H](O)[C@H](O)[C@@H](C)O1
- Activity (Mus musculus [14]): Non-toxic
- T/C (P388 [15]): 102%
- T/C (P388 [1]): 102%
- T/C (P388 [2]): 100%
- T/C (P388 [4]): 97%
- T/C (P388 [16]): 100%

Structure (SMILES): COc1cccc2c1C(=O)c1c(O)c3c(c(O)c1C2=O)C[C@@](O)(C(C)=O)C[C@@H]3O[C@H]1C[C@H](N)[C@H](O)[C@H](C)O1 [DAUNORUBICIN]
- Activity (Mus musculus [17]): Non-toxic
- T/C (P388 [18]): 123%
- T/C (B16 [19]): 127%
- T/C (P388 [20]): 151%
- T/C (P388 [21]): 116%
- T/C (P388 [22]): 97%
- Activity (Mus musculus [23]): Toxic
- T/C (B16 [24]): 122%
- T/C (P388 [25]): 122%
- T/C (B16 [26]): 96%

Structure (SMILES): COc1cccc2c1C(=O)c1c(O)c3c(c(O)c1C2=O)C[C@@](O)(C(=O)CO)C[C@@H]3O[C@H]1C[C@H](N)[C@H](O)[C@H](C)O1 [DOXORUBICIN]
- T/C (P388 [27]): 118%
- T/C (P388 [18]): 149%
- T/C (B16 [19]): 122%
- T/C (P388 [20]): 150%
- Activity (Mus musculus [28]): Non-toxic
- T/C (P388 [21]): 132%
- Activity (Mus musculus [29]): Non-toxic
- T/C (B16 [30]): 150%
- T/C (B16 [24]): 118%
- T/C (P388 [25]): 114%
- T/C (B16 [31]): 156%
- T/C (B16 [26]): 132%
